pIC50: −log10 of the molar value.
What was measured:
[1] = Antiinflammatory activity in FMLP/CB activated human neutrophils assessed as inhibition of elastase release; assay type: functional, cell-based, Neutrophil; settings: for pIC50: Homo sapiens, Neutrophil, read-out: IC50
Outline: (§1)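 Neutrophils from healthy donor blood (dextran sedimentation, Ficoll 1.077 g/mL, hypotonic lysis), held in Ca2+-free HBSS pH 7.4 at 4 °C. Cells (6 × 10^5/mL) with MeO-Suc-Ala-Ala-Pro-Val-p-nitroanilide 100 μM, equilibrated 37 °C 2 min, drug or 0.1% DMSO 5 min, then 100 nM FMLP plus 0.5 μg/mL cytochalasin B. A405 monitored continuously; expressed relative to drug-free activated control; n = 3−4.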

[2] = Antiinflammatory activity in FMLP/CB activated human neutrophils assessed as inhibition of superoxide generation by ferricytochrome c reduction based spectrophotometry; assay type: functional, cell-based, Neutrophil; settings: for pIC50: Homo sapiens, Neutrophil, read-out: IC50
Outline: (§2)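 Human donor neutrophils (6 × 10^5 cells/mL) with 0.5 mg/mL ferricytochrome c and 1 mM Ca2+, equilibrated 37 °C 2 min, then drug or 0.1% DMSO vehicle 5 min. Activated with 100 nM FMLP after 1 μg/mL cytochalasin B preincubation, 3 min. A550 followed continuously with stirring. Superoxide from SOD (100 U/mL)-inhibitable difference, ε = 21.1/mM/10 mm; n = 3−4.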

[3] = Antiinflammatory activity in FMLP/CB activated human neutrophils assessed as inhibition of elastase release at 10 uM; assay type: functional; settings: Neutrophil; outline: as §1
[4] = Antiinflammatory activity in FMLP/CB activated human neutrophils assessed as inhibition of superoxide generation at 10 uM by ferricytochrome c reduction based spectrophotometry; assay type: functional; settings: Neutrophil; outline: as §2

Compound	pIC50 [1]	pIC50 [2]	inhibition at 10 µM [3] [%]	further results
C=C1C(=O)[C@@]23[C@H](O)C[C@@H]4C(C)(C)CCC[C@@]4(C)[C@@H]2CC[C@H]1[C@H]3OC(C)=O	5.63	5.95		
C=C1C(=O)[C@]23C[C@@H]1CC[C@H]2[C@]1(C)CCC[C@](C)(CO)[C@H]1C[C@@H]3O		5.40	45.8	
C=C1C(=O)[C@@]23CC[C@H]4[C@@](C)(CCC[C@]4(C)C(=O)O)[C@@H]2CC[C@H]1C3	5.25	5.49		
C=C1C(=O)[C@]23C[C@@H]1CC[C@H]2[C@]1(C)CCCC(C)(C)[C@H]1C[C@@H]3O	5.65	5.76		
C=C1C(=O)[C@@]23CC[C@@H]4C(C)(C)CCC[C@@]4(C)[C@@H]2CC[C@H]1[C@H]3O			3.64	inhibition at 10 µM [4]: 33.6%
C=C1C[C@@]23CC[C@H]4[C@@](C)(CCC[C@]4(C)C(=O)O)[C@@H]2[C@H](OC(C)=O)C[C@H]1C3	5.59	5.39		
C=C1C[C@]23C[C@@H]1CC[C@H]2[C@]1(C)CCC[C@](C)(COC(C)=O)[C@H]1C[C@H]3O				IC50 ([1]; neutrophil): ND(Insoluble); IC50 ([2]; neutrophil): ND(Insoluble)
C=C1C(=O)[C@]23C[C@@H]1C[C@@H](OC(C)=O)[C@H]2[C@]1(C)CCC[C@](C)(COC(C)=O)[C@H]1C[C@@H]3O	5.78	5.88		
C=C1C(=O)[C@@]23CC[C@@H]4[C@@](C)(COC(C)=O)CCC[C@@]4(C)[C@@H]2CC[C@@H]1C3	6.62	6.89		
C=C1C(=O)[C@@]23[C@H](O)C[C@@H]4C(C)(C)CC[C@@H](OC(C)=O)[C@@]4(C)[C@@H]2CC[C@@H]1[C@H]3O	5.61	5.71		
C=C1C(=O)[C@@]23CC[C@@H]4[C@@](C)(CO)CCC[C@@]4(C)[C@@H]2CC[C@@H]1C3			18	inhibition at 10 µM [4]: 29.9%
C=C1C(=O)[C@]23C[C@H]1CC[C@H]2[C@]1(C)CCC[C@](C)(COC(C)=O)[C@H]1C[C@H]3O	5.58	5.81		
C=C1C(=O)[C@@]23[C@H](O)C[C@@H]4C(C)(C)CCC[C@@]4(C)[C@@H]2CC[C@@H]1[C@H]3O	5.49	5.71		
CC(=O)OC[C@@]1(C)CCC[C@]2(C)[C@@H]1C[C@H](O)[C@@]13C[C@@H](CC[C@@H]21)[C@H](C)C3=O			-0.19	inhibition at 10 µM [4]: 40.4%
C=C1C(=O)[C@@]23[C@H](O)C[C@@H]4[C@@](C)(COC(C)=O)CCC[C@@]4(C)[C@@H]2CC[C@@H]1[C@H]3O			20.1	inhibition at 10 µM [4]: 19%
C=C1C(=O)[C@@]23[C@@H]4CC5=C(C(=O)CC5(C)C)[C@@](C)(O4)[C@@H]2CC[C@@H]1[C@H]3O [CROTONKINENSIN A]	5.79	5.69		
C=C1C[C@]23C(=O)C[C@H]4C(C)(C)CCC[C@]4(C)[C@H]2CC[C@H]1[C@@H]3O [CROTONKININ A]			-9.32	inhibition at 10 µM [4]: 1.65%
CC(=O)O[C@@H]1C[C@@H]2C[C@@]3(C=C2C=O)CC[C@H]2[C@](C)(CO)CCC[C@]2(C)[C@@H]13 [CROTONKININ B]	5.36	5.49		
CC(=O)O[C@H]1C[C@@H]2C[C@]3(C=C2C=O)CC[C@H]2[C@@](C)(CCC[C@]2(C)C(=O)O)[C@H]13 [CROTONKININ C]		5.30	41.8	
CC(=O)OC[C@@]1(C)CCC[C@]2(C)[C@@H]1CC[C@]13C=C(C(=O)O)[C@H](C[C@H](OC(C)=O)[C@H]12)C3 [CROTONKININ D]		5.53	20.3	
C=C1C(=O)[C@@]23CC[C@@H]4[C@@](C)(COC(C)=O)CCC[C@@]4(C)[C@@H]2[C@@H](OC(C)=O)C[C@@H]1C3 [CROTONKININ E]	5.33	5.51		
C=C1C(=O)[C@]23C[C@H]1CC[C@H]2[C@]1(C)CCC[C@](C)(COC(C)=O)[C@H]1C[C@H]3OC(C)=O [CROTONKININ F]	5.35	5.54		
COCC1C(=O)[C@]23C[C@H]1CC[C@H]2[C@]1(C)CCC[C@](C)(COC(C)=O)[C@H]1C[C@H]3O (stereo partly specified) [CROTONKININ G]		5.37	11.1	
CC(=O)OC[C@@]1(C)CCC[C@]2(C)[C@@H]1CC[C@@]13C[C@@H](C[C@H](O)[C@H]12)C(C)(O)C3 (stereo partly specified) [CROTONKININ H]			23.3	inhibition at 10 µM [4]: -10.9%
CC(=O)OC[C@@]1(C)CCC[C@]2(C)[C@@H]1CC[C@]13CC(=O)[C@H](C[C@H](OC(C)=O)[C@H]12)C3 [CROTONKININ J]		5.32	48.8	
c1ccc2c(c1)[I+]c1ccccc1-2 [DIPHENYLENEIODONIUM]		6.03		

Source: ChEMBL document CHEMBL2331294, “Anti-inflammatory diterpenoids from Croton tonkinensis” (J Nat Prod, 2013)
